The record followed here is ChEMBL document CHEMBL1134684, “Phenoxypropoxybiguanides, prodrugs of DHFR-inhibiting diaminotriazine antimalarials” (J Med Chem, 2001).

The structures appear in SMILES notation. Converted amounts (≈) assume the structure as drawn. Some results are limits rather than exact numbers.

Data set [1] in a line: In vivo antimalarial activity against Plasmodium berghei in mice (Mus musculus) after 6 days. In kind it is functional. To be noted: 144 h. Summed up:
(§1)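 Male or female CD-1 mice (4-5 weeks, 20-25 g) infected ip on day 0 with 5 × 10⁴ P. berghei KBG-173 parasitized erythrocytes. Oral doses in 0.5% hydroxyethylcellulose/0.1% Tween-80, given bid 6 h apart on days 3, 4 and 5, computed as free base. Giemsa-stained tail-blood smears on day 6 give % infected RBC. ED90 is the dose reducing parasitemia to 10% of untreated infected controls.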

The species named for data set [2] is Mus musculus. Kind of data set: Dose required for 100%, 31 day survival of Plasmodium berghei inoculated mice (Mus musculus). In kind it is ADME, organism-based. To be noted: in vivo, 744 h. In outline:
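Same mouse P. berghei KBG-173 model, with ip infection on day 0 and oral bid treatment on days 3, 4 and 5. The experiment runs 31 days. The complete survival dose is the dose at which all animals are alive on day 31.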

Data set [3] is filed under the species Mus musculus. In words: Dose needed to increase the 100% survival of treated animals (mouse), to twice the number of days. To be noted: in vivo. In kind it is ADME, organism-based.
Data set [4] has as its system Plasmodium falciparum. In words: In vitro antimalarial activity against Plasmodium falciparum W2. In kind it is functional, organism-based. In outline: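 Chloroquine-, quinine-, sulfadoxine- and pyrimethamine-resistant Indochina W-2 clone tested in a semiautomated microdilution assay. Graded drug concentrations incubated 66 h in medium with physiological folic acid. Read-out is inhibition of radiolabeled hypoxanthine incorporation.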

In data set [5] the test system is Plasmodium falciparum. Kind of data set: In vitro antimalarial activity against Plasmodium falciparum K1. Type of data set: functional. Summed up: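 K1 parasites synchronized with 5% sorbitol. Drugs in methanol or DMSO, 2-fold serially diluted. Cultures at 2% hematocrit and 0.5% parasitemia (>95% rings) in 10% human serum under 5% O₂/5% CO₂/90% N₂ at 37.5 °C for 24-30 h. Romanowsky-stained thick films scored. MIC is the lowest concentration preventing >90% maturation to normal schizonts.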

For data set [6], the species on record is Mus musculus. In words: Dose required by the animals(mouse) to survive after 31 days. To be noted: in vivo, 744 h. Type of data set: ADME, organism-based. In outline: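 P. berghei KBG-173 in male or female CD-1 mice (4-5 weeks, 20-25 g), infected ip on day 0 with 5 × 10⁴ parasitized erythrocytes. Oral doses in 0.5% hydroxyethylcellulose/0.1% Tween-80 (10 mL/kg, free base), bid 6 h apart on days 3-5. Experiment run 31 days; complete survival dose = dose at which all animals survive to day 31.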

Data set [7] has as its system Mus musculus. Kind of data set: Compound was tested in vivo for antimalarial activity against Plasmodium berghei in mice (Mus musculus) after 6 days of administration (ED90 is the dose necessary to reduce the percentage of infected cells to 10% of the level found in the infected untreated controls). In kind it is functional. To be noted: 144 h. Summed up: as §1

Turning to `CC(C)/N=C(N)/N=C(\N)NOCCCOc1ccc(Cl)cc1Cl`, the ED90 in data set [1] is 17 mg/kg. This compound yielded a Dose in the data set filed under Mus musculus [2] of 64 mg/kg. In the data set filed under Mus musculus [3], this compound yielded an ED of 28 mg/kg.

In the data set on Plasmodium falciparum [4], `CC1(C)N=C(N)N=C(N)N1OCCCOc1ccc(F)c(F)c1.Cl` registered an IC50 of 0.0332 ng/mL. Moreover, in the data set on Plasmodium falciparum [5], the IC90 stood at 0.38 ng/mL.

Consider `CC1(C)N=C(N)N=C(N)N1OCCCOc1cccc(C(F)(F)F)c1.Cl`, for which, in the data set on Plasmodium falciparum [4], inhibition was half-maximal at 0.0299 ng/mL (IC50). Besides, in the data set with Plasmodium falciparum [5], the IC90 amounted to 2.5 ng/mL.

Take `CC1(C)N=C(N)N=C(N)N1OCCCOc1cc(Cl)c(Cl)cc1Cl`: in the data set on Plasmodium falciparum [4], the concentration for half-maximal inhibition (IC50) is 0.047 ng/mL (≈ 0.119 nM). The IC90 in the data set with Plasmodium falciparum [5] was 1.43 ng/mL (≈ 3.62 nM).

`CC(C)/N=C(N)/N=C(\N)NOCCCSc1ccc(Cl)cc1`: in data set [1], the ED90 is 73 mg/kg. The same compound displayed a Dose in the data set listed under Mus musculus [2] of 182 mg/kg. In the data set filed under Mus musculus [3], the ED turned out to be 112 mg/kg.

In turn, `CC(C)/N=C(N)/N=C(\N)NOCCCOc1ccc(F)cc1F.Cl` gave an ED90 in data set [1] of more than 128 mg/kg. For the same compound, in the data set filed under Mus musculus [3], the ED is more than 128 mg/kg.

The compound `CC(C)/N=C(N)/N=C(\N)NOCCCOc1ccc2ccccc2c1.Cl` registered an ED90 in data set [1] of less than 128 mg/kg. The compound also returned an ED in the data set filed under Mus musculus [3] of less than 128 mg/kg.

In turn, `Cc1ccc(OCCCON/C(N)=N/C(N)=N/C(C)C)cc1.Cl` gave an ED90 in data set [1] of 113 mg/kg. In addition, the Dose in the data set listed under Mus musculus [2] is 445 mg/kg. The ED in the data set listed under Mus musculus [3] worked out at 265 mg/kg.

As for `CC(C)NC(=N)NC(=N)NOCCCOc1ccc(Cl)cc1`, the ED90 in data set [1] is less than 16 mg/kg. Moreover, the Dose in the data set filed under Mus musculus [2] was found to be 79 mg/kg. The compound also yielded an ED in the data set filed under Mus musculus [3] of 26 mg/kg.

In data set [1], `CC(C)/N=C(N)/N=C(\N)NOCCCOc1ccc(Br)cc1` had an ED90 of less than 32 mg/kg. In addition, the Dose in the data set filed under Mus musculus [2] was determined as 135 mg/kg. Moreover, the ED in the data set filed under Mus musculus [3] came out at 64 mg/kg.

As to `CC1(C)N=C(N)N=C(N)N1OCCCOc1cc(F)cc(F)c1F.Cl`, inhibition in the data set on Plasmodium falciparum [4] was half-maximal at 0.0301 ng/mL (IC50). Besides, the IC90 in the data set on Plasmodium falciparum [5] is 0.63 ng/mL.

In the data set filed under Mus musculus [6], `CCN(CC)CCCC(C)Nc1ccnc2cc(Cl)ccc12` (stereo not given) [CHLOROQUINE] had a Complete survival dose of 256 mg/kg. In the data set on Mus musculus [7], this compound gave an ED90 of 3 mg/kg.

Turning to `CC1(C)N=C(N)N=C(N)N1OCCCSc1ccc(Cl)cc1`, 0.0288 ng/mL (≈ 0.0842 nM) corresponded to half-maximal inhibition in the data set with Plasmodium falciparum [4] (IC50). The compound also came in with an IC90 in the data set on Plasmodium falciparum [5] of 2.08 ng/mL (≈ 6.08 nM).

In turn, `Cc1cc(OCCCON2C(N)=NC(N)=NC2(C)C)ccc1C(C)C.Cl` came in with an IC50 in the data set on Plasmodium falciparum [4] of 0.0719 ng/mL. For the same compound, in the data set with Plasmodium falciparum [5], it took 11.7 ng/mL to reach the 90% level (IC90).

For the compound `CC(C)/N=C(N)/N=C(\N)NOCCCOc1ccc(F)cc1`, in data set [1], the ED90 was less than 16 mg/kg. Besides, the Dose in the data set listed under Mus musculus [2] amounted to 90 mg/kg. In the data set filed under Mus musculus [3], this compound showed an ED of 30 mg/kg.

With `Cc1cc(C)c(C)c(OCCCON/C(N)=N/C(N)=N/C(C)C)c1.Cl`, the ED90 in data set [1] was less than 128 mg/kg. The compound further gave an ED in the data set listed under Mus musculus [3] of more than 128 mg/kg.

In turn, `CC(C)/N=C(N)/N=C(\N)NOCCCOc1ccc(C(C)(C)C)cc1.Cl` had an ED90 in data set [1] of more than 128 mg/kg. This compound came in with a Dose in the data set listed under Mus musculus [2] of 1480 mg/kg. The ED in the data set listed under Mus musculus [3] was 460 mg/kg.

With `CCc1nc(N)nc(N)c1-c1ccc(Cl)cc1` [PYRIMETHAMINE], the Complete survival dose in the data set filed under Mus musculus [6] amounted to 400 mg/kg. This compound also displayed an IC90 in the data set on Plasmodium falciparum [5] of 1740 ng/mL (≈ 7020 nM). The same compound showed an ED90 in the data set on Mus musculus [7] of 1.2 mg/kg.

Compound `CC1(C)N=C(N)N=C(N)N1OCCCSc1cc(Cl)ccc1Cl` registered an IC50 in the data set on Plasmodium falciparum [4] of 0.0254 ng/mL (≈ 0.0675 nM). In the data set with Plasmodium falciparum [5], it took 2.08 ng/mL (≈ 5.53 nM) to reach the 90% level (IC90).

Consider `COc1ccc(OCCCON2C(N)=NC(N)=NC2(C)C)cc1.Cl`, for which the IC50 in the data set on Plasmodium falciparum [4] was found to be 0.0342 ng/mL. Moreover, the IC90 with Plasmodium falciparum [5] was 0.32 ng/mL.

`CC(C)/N=C(N)/N=C(\N)NOCCCOc1ccc(F)c(F)c1.Cl` had an ED90 in data set [1] of less than 16 mg/kg. The compound further returned a Dose in the data set listed under Mus musculus [2] of 77 mg/kg. Besides, the ED in the data set filed under Mus musculus [3] came to 27 mg/kg.

In turn, `CC(C)/N=C(N)/N=C(\N)NOCCCOc1cccc(C(F)(F)F)c1.Cl` returned an ED90 in data set [1] of 27 mg/kg. In the data set listed under Mus musculus [2], this compound gave a Dose of 140 mg/kg. Also, the ED in the data set listed under Mus musculus [3] was 73 mg/kg.

For `CC(C)NC(=N)NC(=N)NOCCCOc1ccc(Cl)c(Cl)c1`, in data set [1], the ED90 was less than 16 mg/kg. In the data set listed under Mus musculus [2], the Dose was 33 mg/kg. The ED in the data set listed under Mus musculus [3] is 16 mg/kg.

In the data set on Plasmodium falciparum [4], `CCCCCCCCCC1N=C(N)N=C(N)N1OCCCOc1cc(Cl)c(Cl)cc1Cl` (stereo not given) came in with an IC50 of more than 0.5 ng/mL. The compound also had an IC90 in the data set with Plasmodium falciparum [5] of more than 640 ng/mL.

In the data set on Plasmodium falciparum [5], `CC1(C)N=C(N)N=C(N)N1OCCCOc1ccc(Br)cc1.Cl` displayed an IC90 of 0.4 ng/mL.

`CC(C)/N=C(N)/N=C(\N)NOCCCOc1cc(F)c(F)cc1F.Cl` yielded an ED90 in data set [1] of 18 mg/kg. Besides, the Dose in the data set filed under Mus musculus [2] was 128 mg/kg. In the data set listed under Mus musculus [3], the ED was found to be 71 mg/kg.

Consider `CC1(C)N=C(N)N=C(N)N1OCCOc1cc(Cl)c(Cl)cc1Cl`, for which, in the data set on Plasmodium falciparum [4], the midpoint of inhibition, the IC50, lay at 0.278 ng/mL (≈ 0.73 nM). Moreover, the IC90 with Plasmodium falciparum [5] turned out to be 40 ng/mL (≈ 105 nM).

One may read the IC50 as the point on the concentration scale where inhibition reaches its midpoint. The IC90 is the point of the concentration-response curve where the effect stands at 90%. Read a low IC90 as an effect from little substance.
